# The entries come from a sample that favours hits as a whole.
# T cruzi growth-1 = T. cruzi proliferation inhibition; inhibition, % at 8.34 µM; T. cruzi beta-gal in NIH3T3, GalScreen luminescence, 90 h; 5.9% of 77,000 active;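 active = mean inhibition above about 93%, with at least 55% of replicates each passing it, limit read from the data, passing the limit was not always enough; inconclusive = only one of those two conditions holds; inactive = neither condition holds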
# IDH1 mut inh = blocks human IDH1 R132H reductase activity. diaphorase/resazurin fluorescence, 60 min. inhibition, % at 10 µM. 0.18% of 70,000 active. AID 624101; in the data active = inhibition above about 34%; inconclusive = no clear call, values can overlap the other calls; inactive = below about 11%
# Target sequence (O75874 whole entry R132H): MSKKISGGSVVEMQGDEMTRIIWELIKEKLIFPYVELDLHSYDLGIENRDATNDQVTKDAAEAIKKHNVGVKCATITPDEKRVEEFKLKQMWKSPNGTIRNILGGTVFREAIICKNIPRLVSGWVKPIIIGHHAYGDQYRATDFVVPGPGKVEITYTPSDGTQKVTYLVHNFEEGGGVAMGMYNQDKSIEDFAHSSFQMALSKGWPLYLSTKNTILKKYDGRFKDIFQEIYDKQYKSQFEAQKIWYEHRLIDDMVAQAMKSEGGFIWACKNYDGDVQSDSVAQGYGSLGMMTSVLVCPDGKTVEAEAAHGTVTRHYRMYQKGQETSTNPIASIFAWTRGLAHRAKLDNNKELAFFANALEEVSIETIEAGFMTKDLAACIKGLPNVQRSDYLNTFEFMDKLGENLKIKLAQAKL
# KDM4C inh = inhibitors of human demethylase GASC-1 KDM4C; Q9H3R0; GST-KDM4C 2-372, H3K9me3 peptide, LANCE TR-FRET; inhibition, % at 12.5 µM; 0.15% of 96,000 active; AID 720574;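 active = mean replicate inhibition above about 25%, with at least 55% of replicates also reaching it, limit read from the data, passing the limit was not always enough; inconclusive = only one of those two conditions met; inactive = neither condition met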
#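 material = GST-tagged GASC-1 (JMJD2C) catalytic fragment, aa 2-372 | amount = enzyme final amount 10 nM | medium = HEPES buffer, pH 7.5, plus ascorbate | also added = H3K9me3 peptide substrate, Fe(II), 2-oxoglutarate | dosing = single dose | times = 30 min demethylation and 1 h detection at room temperature | detection = LANCE TR-FRET | read-out basis = Fall in 671/618 emission ratio as inhibition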
# T cruzi growth-2 = inhibitors of T. cruzi proliferation; shares compounds with T cruzi growth-1; 72% of 5,600 active; T. cruzi beta-gal in NIH3T3, GalScreen luminescence, 90 h; AID 651739; inhibition, % at 8.35 µM;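 active = mean replicate inhibition above about 95% and at least 55% of replicates individually reaching it, limit read from the data; inconclusive = only one of the two criteria is met; inactive = neither criterion is met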
# T cruzi growth-3 = blocks T. cruzi growth in NIH3T3 host cells; shares compounds with T cruzi growth-1; T. cruzi beta-gal in NIH3T3, GalScreen luminescence, 90 h; inhibition, % at 2.09 µM; 21% of 5,600 active; AID 651740;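 active = mean inhibition above about 95%, with at least 55% of replicates also reaching it, limit read from the data; inconclusive = meets just one of the two conditions; inactive = meets neither condition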
# 3T3 cytotox = cytotoxicity in mouse NIH/3T3 fibroblasts. shares compounds with T cruzi growth-1. NIH/3T3 viability, CellTiter-Glo ATP luminescence, 90 h. cytotoxicity (signal decrease), % at 8.35 µM. 14% of 5,600 active. AID 651742;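 active = mean signal decrease across replicates above about 35% based on untreated-well scatter, with enough replicates individually passing, limit read from the data; inconclusive = no rule stated though some were filed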
# 3T3 cytotox 2 = kills mouse NIH/3T3 fibroblasts. shares compounds with T cruzi growth-1. NIH/3T3 viability, CellTiter-Glo ATP luminescence, 90 h. inhibition, % at 24.9 µM. 56% of 5,600 active. AID 651744;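 active = mean loss of cell viability signal at or above a set limit, and enough replicates individually reaching it; inconclusive = meets only the mean limit or only the replicate share; inactive = meets neither condition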
# Numbers stand for hits; - = inactive; ? = inconclusive; . = no result shown.
SMILES,T cruzi growth-1,IDH1 mut inh,KDM4C inh,T cruzi growth-2,T cruzi growth-3,3T3 cytotox,3T3 cytotox 2
C[C@@H]1CN([C@@H](C)CO)S(=O)(=O)c2ccc(C#Cc3cccc(F)c3)cc2O[C@@H]1CN(C)S(=O)(=O)c1ccccc1F,106,-,-,102,111,34,-
COc1ccc(S(=O)(=O)N(C)C[C@@H]2Oc3cc(-c4ccccc4OC)ccc3S(=O)(=O)N([C@@H](C)CO)C[C@@H]2C)cc1,126,-,-,114,100,45,-
O=C(CSc1nnc(-c2ccccc2O)n1-c1ccccc1)Nc1ccc2c(c1)OCCO2,.,-,.,.,.,.,.
C[C@@H]1CN([C@@H](C)CO)C(=O)c2cc(NC(=O)Nc3ccc4c(c3)OCO4)ccc2O[C@@H](C)CCCCO[C@H]1CN(C)C(=O)Cc1ccccc1,-,.,-,.,.,.,.
OC[C@@H]1[C@H](c2ccc(C#Cc3ccccc3F)cc2)[C@@H]2CN(CC3CCOCC3)CCCCN12,105,.,-,114,-,?,105
C[C@H]1CCCCO[C@H](CN(C)S(=O)(=O)c2ccccc2)[C@@H](C)CN([C@@H](C)CO)C(=O)c2cc(NC(=O)Cc3ccccc3)ccc2O1,.,-,-,.,.,.,.
O=C(C[C@@H]1CC[C@@H]2[C@H](COC[C@H](O)CN2C(=O)Nc2ccc(Cl)c(Cl)c2)O1)NCc1ccccc1,-,.,-,.,.,.,.
CCCNC(=O)C[C@@H]1C[C@H]2c3cc(NS(=O)(=O)c4ccc(OC)cc4)ccc3O[C@H]2[C@H](CO)O1,-,-,-,.,.,.,.
COc1ccc(CN(C)C[C@@H]2OCCCC[C@@H](C)Oc3ccc(NC(=O)Nc4ccc(F)cc4)cc3C(=O)N([C@H](C)CO)C[C@H]2C)cc1,?,.,-,97,111,-,105
COc1ccc(CN(C)C[C@@H]2Oc3ccc(NS(=O)(=O)c4ccc(OC)cc4)cc3CC(=O)N([C@H](C)CO)C[C@@H]2C)cc1,-,-,-,.,.,.,.
C[C@@H]1CN([C@H](C)CO)S(=O)(=O)c2ccc(-c3cccc(C#N)c3)cc2O[C@H]1CN(C)C(=O)c1ccc(F)cc1,-,-,-,.,.,.,.
COc1ccccc1-c1ccc2c(c1)O[C@@H](CN(C)C(C)=O)[C@H](C)CN([C@H](C)CO)S2(=O)=O,-,-,-,.,.,.,.
C[C@H](CO)N1C[C@H](C)[C@@H](CN(C)S(=O)(=O)c2ccc(Cl)cc2)Oc2ccc(NC(=O)Nc3cccc4ccccc34)cc2C1=O,.,-,-,.,.,.,.
O=C1CCC=CC1(O)C(=O)OCc1cccc(O)c1OC1OC(CO)C(O)C(O)C1O (centres undefined),.,-,.,.,.,.,.
C[C@H]1CN([C@@H](C)CO)C(=O)Cc2cc(NC(=O)Nc3cccc4ccccc34)ccc2O[C@@H]1CN(C)S(=O)(=O)c1ccc(F)cc1,-,-,-,.,.,.,.
CC(=O)N[C@@H]1CC[C@H](CCNC(=O)Nc2ccc(C(F)(F)F)cc2)O[C@H]1CO,-,-,-,.,.,.,.
C[C@H]1CN([C@@H](C)CO)C(=O)c2cc(NC(=O)Nc3cccc4ccccc34)ccc2O[C@@H]1CN(C)Cc1ccc(Cl)c(Cl)c1,-,-,-,.,.,.,.
CCc1csc(N2[C@H](C#N)[C@@H](c3ccc(-c4ccc(F)cc4)cc3)[C@@H]2CO)n1,-,.,-,.,.,.,.
Cn1c(SCCCN2C(=O)c3cccc4cccc(c34)C2=O)nnc1-c1cccs1,.,-,.,.,.,.,.
COC(=O)C[C@@H]1CC[C@H]2[C@@H](COc3ccc(NC(=O)c4cccs4)cc3C(=O)N2C)O1,-,.,-,.,.,.,.
N#C[C@@H]1[C@@H](c2ccc(C#CC3CC3)cc2)[C@H](CO)N1S(=O)(=O)c1ccccc1,96,.,-,?,102,-,?
O=C(C[C@@H]1CC[C@@H]2[C@H](COC[C@@H](O)CN2C(=O)Nc2ccc(C(F)(F)F)cc2)O1)NC1Cc2ccccc2C1,112,.,-,96,-,-,105
